The target in experiment [1] is 1,3-beta-glucan synthase (Candida glabrata, UniProt F5BCZ9, D666E). The experiment is described as follows: Inhibition of Candida glabrata isolate 42031 1,3-beta-D-glucan synthase wild type Fks1p/Fks2p D666E mutant. The procedure, abridged: (§1)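 Cells grown in YPD broth at 35°C with vigorous shaking to early stationary phase. Membrane protein extracted and glucan synthase partially purified by product entrapment. Filtration polymerization assay measured [3H]glucose incorporation into product, started by adding enzyme. Echinocandin serial dilutions spanned 0.01–10,000 ng/ml, with 1% DMSO controls for anidulafungin. IC50 from variable-slope sigmoidal fit.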

Experiment [2] concerns the target 1,3-beta-glucan synthase (Candida glabrata, UniProt E2GKZ4, D632E). As to the kind of experiment: Inhibition of Candida glabrata isolate 3169 1,3-beta-D-glucan synthase Fks1p D632E mutant/wild type Fks2p. The gist of the method: as §1
The target in experiment [3] is 1,3-beta-glucan synthase (Candida glabrata, UniProt F5BCZ9, P667T). As to the kind of experiment: Inhibition of Candida glabrata isolate 51916 1,3-beta-D-glucan synthase wild type Fks1p/Fks2p P667T mutant. The procedure, abridged:
as §1

The target of experiment [4] is 1,3-beta-glucan synthase (Candida glabrata, UniProt E2GKZ4, S629P). The experiment is described as follows: Inhibition of Candida glabrata isolate 5847 1,3-beta-D-glucan synthase Fks1p S629P mutant/wild type Fks2p. The procedure, abridged: as §1
The target of experiment [5] is 1,3-beta-glucan synthase (Candida glabrata, UniProt F5BCZ9, D666G). The experiment is described as follows: Inhibition of Candida glabrata isolate 41400 1,3-beta-D-glucan synthase wild type Fks1p/Fks2p D666G mutant. The procedure, abridged: as §1
Experiment [6] has as its target 1,3-beta-glucan synthase (Candida glabrata, UniProt F5BCZ9, S663P). The experiment is described as follows: Inhibition of Candida glabrata isolate 3830 1,3-beta-D-glucan synthase wild type Fks1p/Fks2p S663P mutant. The gist of the method:
as §1

The target of experiment [7] is 1,3-beta-glucan synthase (Candida glabrata, UniProt F5BCZ9, F659V). The experiment is described as follows: Inhibition of Candida glabrata isolate 234 1,3-beta-D-glucan synthase wild type Fks1p/Fks2p F659V mutant. The gist of the method: as §1
The target in experiment [8] is 1,3-beta-glucan synthase (Candida glabrata, UniProt F5BCZ9, W1375L). As to the kind of experiment: Inhibition of Candida glabrata isolate 5416 1,3-beta-D-glucan synthase wild type Fks1p/Fks2p W1375L mutant. The gist of the method: as §1
Experiment [9] concerns the target 1,3-beta-glucan synthase (Candida glabrata, UniProt F5BCZ9, F659S). The experiment is described as follows: Inhibition of Candida glabrata isolate 41026 1,3-beta-D-glucan synthase wild type Fks1p/Fks2p F659S mutant. The gist of the method:
as §1

By IC50 is commonly meant the midpoint of a concentration-inhibition curve.

1,3-beta-glucan synthase (Candida glabrata, UniProt E2GKZ4, S629P), sequence (E2GKZ4 entry or part of it S629P): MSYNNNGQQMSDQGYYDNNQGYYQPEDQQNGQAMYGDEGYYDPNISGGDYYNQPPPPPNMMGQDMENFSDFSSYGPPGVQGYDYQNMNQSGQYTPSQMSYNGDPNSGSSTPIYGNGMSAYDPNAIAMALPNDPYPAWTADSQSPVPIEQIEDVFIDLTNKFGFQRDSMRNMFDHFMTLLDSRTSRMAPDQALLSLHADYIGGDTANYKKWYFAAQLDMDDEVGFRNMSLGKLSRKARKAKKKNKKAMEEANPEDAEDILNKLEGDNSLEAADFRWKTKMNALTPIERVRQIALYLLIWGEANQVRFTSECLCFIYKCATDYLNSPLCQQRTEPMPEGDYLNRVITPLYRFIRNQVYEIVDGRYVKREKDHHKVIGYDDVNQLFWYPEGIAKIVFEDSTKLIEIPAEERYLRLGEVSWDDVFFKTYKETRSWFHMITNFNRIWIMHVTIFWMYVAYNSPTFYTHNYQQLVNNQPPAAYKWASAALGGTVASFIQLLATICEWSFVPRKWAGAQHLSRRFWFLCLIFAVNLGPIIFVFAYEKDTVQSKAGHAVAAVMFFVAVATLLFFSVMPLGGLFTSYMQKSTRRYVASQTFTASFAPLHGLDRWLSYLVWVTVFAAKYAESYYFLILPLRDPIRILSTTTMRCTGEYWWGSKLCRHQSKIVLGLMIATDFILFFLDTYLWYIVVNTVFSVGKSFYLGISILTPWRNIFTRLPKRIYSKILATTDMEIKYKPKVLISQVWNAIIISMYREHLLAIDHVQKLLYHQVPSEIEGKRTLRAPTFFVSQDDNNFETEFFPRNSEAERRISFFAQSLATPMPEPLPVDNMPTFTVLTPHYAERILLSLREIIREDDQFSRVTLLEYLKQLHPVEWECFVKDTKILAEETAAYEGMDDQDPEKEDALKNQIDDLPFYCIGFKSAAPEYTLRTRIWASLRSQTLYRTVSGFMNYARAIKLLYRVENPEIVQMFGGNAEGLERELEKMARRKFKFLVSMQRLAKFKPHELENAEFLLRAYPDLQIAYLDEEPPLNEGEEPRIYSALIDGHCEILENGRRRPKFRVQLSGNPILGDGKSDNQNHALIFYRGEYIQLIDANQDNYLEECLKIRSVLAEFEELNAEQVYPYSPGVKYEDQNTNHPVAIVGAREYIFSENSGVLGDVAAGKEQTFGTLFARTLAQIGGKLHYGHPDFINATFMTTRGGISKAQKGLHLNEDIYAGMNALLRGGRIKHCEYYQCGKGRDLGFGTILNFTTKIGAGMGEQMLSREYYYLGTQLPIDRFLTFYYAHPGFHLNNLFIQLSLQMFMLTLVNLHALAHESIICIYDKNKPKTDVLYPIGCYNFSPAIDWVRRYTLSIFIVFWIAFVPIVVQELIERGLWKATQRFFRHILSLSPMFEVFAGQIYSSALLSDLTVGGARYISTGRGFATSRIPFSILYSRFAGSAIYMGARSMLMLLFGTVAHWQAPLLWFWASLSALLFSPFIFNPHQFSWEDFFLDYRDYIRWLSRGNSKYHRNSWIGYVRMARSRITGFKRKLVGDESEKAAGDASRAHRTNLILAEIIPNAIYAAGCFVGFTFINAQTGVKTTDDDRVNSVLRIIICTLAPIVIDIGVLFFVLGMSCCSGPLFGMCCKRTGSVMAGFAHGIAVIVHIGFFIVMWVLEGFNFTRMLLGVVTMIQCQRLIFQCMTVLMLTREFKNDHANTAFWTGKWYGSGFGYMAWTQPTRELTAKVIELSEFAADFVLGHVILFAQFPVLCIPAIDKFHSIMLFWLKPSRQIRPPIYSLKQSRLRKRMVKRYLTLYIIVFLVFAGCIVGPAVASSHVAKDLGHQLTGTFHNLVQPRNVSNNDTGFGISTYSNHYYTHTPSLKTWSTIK
1,3-beta-glucan synthase (Candida glabrata, UniProt F5BCZ9, D666G), sequence (F5BCZ9 entry or part of it D666G): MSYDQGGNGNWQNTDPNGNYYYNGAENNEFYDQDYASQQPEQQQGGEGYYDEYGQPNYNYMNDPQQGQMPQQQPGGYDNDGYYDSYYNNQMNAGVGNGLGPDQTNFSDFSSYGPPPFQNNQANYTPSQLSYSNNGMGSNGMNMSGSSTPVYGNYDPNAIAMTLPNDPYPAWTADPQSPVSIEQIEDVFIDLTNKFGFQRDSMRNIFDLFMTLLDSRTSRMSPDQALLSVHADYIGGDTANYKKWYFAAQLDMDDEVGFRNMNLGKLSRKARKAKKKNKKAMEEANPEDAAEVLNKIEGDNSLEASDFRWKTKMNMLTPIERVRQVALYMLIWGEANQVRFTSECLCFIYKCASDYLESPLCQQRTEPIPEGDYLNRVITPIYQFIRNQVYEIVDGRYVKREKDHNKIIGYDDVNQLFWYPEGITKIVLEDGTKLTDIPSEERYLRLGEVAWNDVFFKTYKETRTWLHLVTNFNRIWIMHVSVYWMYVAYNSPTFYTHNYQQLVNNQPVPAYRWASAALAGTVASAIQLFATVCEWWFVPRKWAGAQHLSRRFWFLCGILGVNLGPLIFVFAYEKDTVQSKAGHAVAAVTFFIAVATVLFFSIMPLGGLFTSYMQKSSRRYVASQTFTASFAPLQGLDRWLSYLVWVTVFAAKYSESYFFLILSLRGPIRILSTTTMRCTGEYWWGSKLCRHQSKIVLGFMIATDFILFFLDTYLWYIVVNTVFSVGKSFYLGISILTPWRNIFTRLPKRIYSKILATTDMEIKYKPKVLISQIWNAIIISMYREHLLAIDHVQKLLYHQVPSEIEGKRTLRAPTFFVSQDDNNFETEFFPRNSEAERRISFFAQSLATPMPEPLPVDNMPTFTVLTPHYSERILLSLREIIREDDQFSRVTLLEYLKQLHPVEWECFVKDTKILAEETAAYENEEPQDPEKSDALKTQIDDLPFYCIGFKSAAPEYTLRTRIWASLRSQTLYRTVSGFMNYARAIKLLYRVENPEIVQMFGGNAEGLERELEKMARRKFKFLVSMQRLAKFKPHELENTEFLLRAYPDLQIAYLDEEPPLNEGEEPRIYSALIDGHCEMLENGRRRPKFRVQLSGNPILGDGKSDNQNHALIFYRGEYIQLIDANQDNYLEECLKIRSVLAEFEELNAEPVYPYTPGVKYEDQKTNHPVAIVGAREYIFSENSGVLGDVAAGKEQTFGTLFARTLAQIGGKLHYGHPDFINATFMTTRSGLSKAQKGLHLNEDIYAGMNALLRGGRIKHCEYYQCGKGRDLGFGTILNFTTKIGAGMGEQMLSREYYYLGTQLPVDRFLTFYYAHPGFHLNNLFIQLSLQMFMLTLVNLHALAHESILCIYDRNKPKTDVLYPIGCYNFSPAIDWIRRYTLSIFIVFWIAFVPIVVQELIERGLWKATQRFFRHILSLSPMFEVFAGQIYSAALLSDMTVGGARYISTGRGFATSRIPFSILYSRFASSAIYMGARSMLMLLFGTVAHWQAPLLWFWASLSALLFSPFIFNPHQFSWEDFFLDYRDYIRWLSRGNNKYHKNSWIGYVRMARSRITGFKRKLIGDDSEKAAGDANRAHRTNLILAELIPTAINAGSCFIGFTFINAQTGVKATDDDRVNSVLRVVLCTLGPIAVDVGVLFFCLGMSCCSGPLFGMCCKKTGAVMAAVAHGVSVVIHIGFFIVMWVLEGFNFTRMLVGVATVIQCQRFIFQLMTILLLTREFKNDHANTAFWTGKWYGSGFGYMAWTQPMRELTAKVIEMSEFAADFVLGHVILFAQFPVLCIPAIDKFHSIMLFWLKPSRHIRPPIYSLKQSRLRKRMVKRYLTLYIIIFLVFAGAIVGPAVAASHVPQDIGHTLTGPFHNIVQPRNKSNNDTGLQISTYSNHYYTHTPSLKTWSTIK

As for `CCC(C)CC(C)CCCCCCCCC(=O)N[C@H]1C[C@@H](O)[C@@H](NCCN)NC(=O)[C@@H]2[C@@H](O)CCN2C(=O)[C@H]([C@H](O)CCN)NC(=O)[C@H]([C@H](O)[C@@H](O)c2ccc(O)cc2)NC(=O)[C@@H]2C[C@@H](O)CN2C(=O)[C@H]([C@@H](C)O)NC1=O` (some centres undefined) [CHEBI:474180], the IC50 in [1] was determined as 258 nM; in experiment [2] it was 845 nM; in experiment [3] it was 166 nM; in [4] it was 4990 nM; in experiment [5] it was 507 nM; in [6], 5120 nM. Further, the results for the IC50 in experiment [7], in experiment [8] and in experiment [9] were 115 nM, 608 nM and 1060 nM, respectively.
